Assay results from ChEMBL document CHEMBL3085705, “Design, chemical synthesis of 3-(9H-fluoren-9-yl)pyrrolidine-2,5-dione derivatives and biological activity against enoyl-ACP reductase (InhA) and Mycobacterium tuberculosis” (2013).

Assays:
Type in all cases: functional
[1] = system: Mycobacterium tuberculosis; assay: Antimicrobial activity against streptomycin, isoniazid, rifampicin, ethambutol, pyrazinamide and ethionammide-resistant Mycobacterium tuberculosis clinical isolate by two-fold serial dilution method
How it was run: (§1)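 Compounds dissolved in DMSO. Single colony grown in Middlebrook 7H9 with 0.05% Tween 80 and 10% OADC at 37 °C, no shaking, to ~10^8 CFU/mL (OD600 0.8–1.0). Diluted to ~10^7 CFU/mL; 1 μL streaked onto 7H11 agar (0.5% glycerol, 10% OADC) with two-fold serial compound dilutions. MIC is the lowest concentration inhibiting growth. Repeated three times.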

[2] = system: Mycobacterium tuberculosis; assay: Antimicrobial activity against streptomycin, isoniazid, rifampicin, ethambutol, pyrazinamide, ethionammide and capreomicinl-resistant Mycobacterium tuberculosis clinical isolate by two-fold serial dilution method; how it was run: as §1
[3] = system: Mycobacterium tuberculosis; assay: Antimicrobial activity against streptomycin, isoniazid, rifampicin and ethambutol-resistant Mycobacterium tuberculosis clinical isolate by two-fold serial dilution method; how it was run: as §1

Measured: MIC

O=C(CC(C(=O)O)C1c2ccccc2-c2ccccc21)Nc1cc(Cl)cc(Cl)c1 (stereo not drawn)
4.7 µM: all assays above
